Measured values: ChEMBL document CHEMBL1156385, “Macharistol, a new cytotoxic cinnamylphenol from the stems of Machaerium aristulatum” (J Nat Prod, 2001)
Converted amounts (≈) assume the structure as drawn. The source made the active and inactive calls. The calls are words filed in the database; no cut-off is given here.

Experiments:
KB [1] = assay: Cytotoxicity against human KB cells; format: functional, cell-based
Mus musculus [2] = assay: Toxicity in athymic NCr nu/nu mouse implanted with human KB cells at subcutaneous compartment assessed as body weight loss at 25 mg/kg, ip administered once daily after 3 to 6 days of fiber implantation measured on day 7 by hollow fiber assay; format: organism-based; parameters: dose 25 mg/kg; settings: in vivo, sc
In short: (§1)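 Female athymic NCr nu/nu mice carried i.p. and s.c. hollow fibers with KB, Col-2 or hTERT-RPE1 cells. They received the PVP-coprecipitated compound in PBS at 6.25, 12.5 or 25 mg/kg i.p. once daily on days 3–6 after implantation. Toxicity was followed as body weight, recorded daily.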

[3] = Growth inhibition of human telomerase […] RPE1 cells implanted at subcutaneous compartment of athymic NCr nu/nu mouse at 25 mg/kg, ip administered once daily after 3 to 6 days of fiber implantation measured on day 7 by hollow fiber assay; format: functional, TERT-RPE1; settings: RPE-1, sc, read-out: GI
In short: (§2)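 Hollow fibers carrying KB (7.5 × 10⁵ cells/mL), Col-2 (10⁶ cells/mL) or hTERT-RPE1 (2.5 × 10⁶ cells/mL) cells were implanted i.p. and s.c. in female athymic NCr nu/nu mice. Compound was coprecipitated with PVP (MW 360 000) and dissolved in PBS. Doses of 6.25, 12.5 or 25 mg/kg were given i.p. once daily on days 3–6 after implantation. Fiber cell growth inhibition was measured.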

Mus musculus [4] = assay: Toxicity in athymic NCr nu/nu mouse implanted with human KB cells at intraperitoneal compartment assessed as body weight loss at 25 mg/kg, ip administered once daily after 3 to 6 days of fiber implantation measured on day 7 by hollow fiber assay; format: organism-based; parameters: dose 25 mg/kg, route intraperitoneal; settings: in vivo; in short: as §1
Mus musculus [5] = assay: Toxicity in athymic NCr nu/nu mouse implanted with human telomerase […] RPE1 cells at intraperitoneal compartment assessed as body weight loss at 25 mg/kg, ip administered once daily after 3 to 6 days of fiber implantation measured on day 7 by hollow fiber assay; format: organism-based; parameters: dose 25 mg/kg, route intraperitoneal; settings: in vivo; in short: as §1
LNCaP = assay: Cytotoxicity against human LNCAP cells; format: functional, cell-based
KB [6] = assay: Growth inhibition of human KB cells implanted at subcutaneous compartment of athymic NCr nu/nu mouse at 25 mg/kg, ip administered once daily after 3 to 6 days of fiber implantation measured on day 7 by hollow fiber assay; format: functional; settings: sc, read-out: GI; in short: as §2
[7] = Growth inhibition of human telomerase […] RPE1 cells implanted at intraperitoneal compartment of athymic NCr nu/nu mouse at 25 mg/kg, ip administered once daily after 3 to 6 days of fiber implantation measured on day 7 by hollow fiber assay; format: functional, TERT-RPE1; settings: RPE-1, ip, read-out: GI; in short: as §2
Mus musculus [8] = assay: Toxicity in athymic NCr nu/nu mouse implanted with human Col2 cells at subcutaneous compartment assessed as body weight loss at 25 mg/kg, ip administered once daily after 3 to 6 days of fiber implantation measured on day 7 by hollow fiber assay; format: organism-based; parameters: dose 25 mg/kg; settings: in vivo, sc; in short: as §1
Col2 [9] = assay: Growth inhibition of human Col2 cells implanted at intraperitoneal compartment of athymic NCr nu/nu mouse at 25 mg/kg, ip administered once daily after 3 to 6 days of fiber implantation measured on day 7 by hollow fiber assay; format: functional; settings: read-out: GI; in short: as §2
Col2 [10] = assay: Growth inhibition of human Col2 cells implanted at subcutaneous compartment of athymic NCr nu/nu mouse at 25 mg/kg, ip administered once daily after 3 to 6 days of fiber implantation measured on day 7 by hollow fiber assay; format: functional; settings: Col2, sc, read-out: GI; in short: as §2
Mus musculus [11] = assay: Toxicity in athymic NCr nu/nu mouse implanted with human Col2 cells at intraperitoneal compartment assessed as body weight loss at 25 mg/kg, ip administered once daily after 3 to 6 days of fiber implantation measured on day 7 by hollow fiber assay; format: organism-based; parameters: dose 25 mg/kg, route intraperitoneal; settings: in vivo; in short: as §1
KB [12] = assay: Growth inhibition of human KB cells implanted at intraperitoneal compartment of athymic NCr nu/nu mouse at 25 mg/kg, ip administered once daily after 3 to 6 days of fiber implantation measured on day 7 by hollow fiber assay; format: functional; settings: read-out: GI; in short: as §2
Mus musculus [13] = assay: Toxicity in athymic NCr nu/nu mouse implanted with human telomerase […] RPE1 cells at subcutaneous compartment assessed as body weight loss at 25 mg/kg, ip administered once daily after 3 to 6 days of fiber implantation measured on day 7 by hollow fiber assay; format: organism-based; parameters: dose 25 mg/kg; settings: in vivo, sc; in short: as §1
Col2 [14] = assay: Cytotoxicity against human Col2 cells; format: functional, cell-based

COc1ccc2c(c1)O[C@@H]1c3ccc(O)cc3OC[C@H]21
EC50 (KB [1]): 2.4 µg/mL (≈ 8.88 µM)

COc1ccc(-c2coc3cc(O)ccc3c2=O)cc1
Activity (KB [1]): inactive

Oc1ccc2c(c1)OC[C@@H]1c3cc4c(cc3O[C@H]21)OCO4
Activity (KB [1]): inactive

COc1c(O)cc(C/C=C/c2ccccc2)c(OC)c1O [MACHARISTOL]
Activity (Mus musculus [2]): Non-toxic | inhibition in vivo at 25 mg/kg [3]: 45% | Activity (Mus musculus [4]): Non-toxic | Activity (Mus musculus [5]): Non-toxic | EC50 (LNCaP): 2.4 µg/mL (≈ 8.38 µM) | inhibition in vivo at 25 mg/kg (KB [6]): 0% | inhibition in vivo at 25 mg/kg [7]: 31% | Activity (Mus musculus [8]): Non-toxic | inhibition in vivo at 25 mg/kg (Col2 [9]): 35% | inhibition in vivo at 25 mg/kg (Col2 [10]): 35% | Activity (Mus musculus [11]): Non-toxic | EC50 (KB [1]): 1.7 µg/mL (≈ 5.94 µM) | inhibition in vivo at 25 mg/kg (KB [12]): 23% | Activity (Mus musculus [13]): Non-toxic | EC50 (Col2 [14]): 3 µg/mL (≈ 10.5 µM)
